MC4R barr agon: MC4R agonists recruiting beta-arrestin, primary screen, cell-based, luminescence, agonist arm of biased-ligand search. Melanocortin receptor 4 (Homo sapiens), P32245. U2OS MC4R beta-arrestin complementation; percent of melanotan II response, DMSO zero. activation, % at 8.9 µM. actives 0.98% (n = 360,000). AID 540308, 2011;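 active means activation above a per-plate cutoff, the mean activation of sample wells on that plate plus 3 SD, cut at about 8% in these data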
ATG4B inh: ATG4B protease inhibitors, primary screen, biochemical, fluorescence, uHTS; inhibition, % at 8.33 µM; actives 0.51% (n = 340,000); ATG4B cleavage of LC3-PLA2, NBD-HPC fluorescence, 1 h; AID 504462, 2011; in the data active means inhibition above about 40%
Target sequence (Q9Y4P1 whole entry, looked up): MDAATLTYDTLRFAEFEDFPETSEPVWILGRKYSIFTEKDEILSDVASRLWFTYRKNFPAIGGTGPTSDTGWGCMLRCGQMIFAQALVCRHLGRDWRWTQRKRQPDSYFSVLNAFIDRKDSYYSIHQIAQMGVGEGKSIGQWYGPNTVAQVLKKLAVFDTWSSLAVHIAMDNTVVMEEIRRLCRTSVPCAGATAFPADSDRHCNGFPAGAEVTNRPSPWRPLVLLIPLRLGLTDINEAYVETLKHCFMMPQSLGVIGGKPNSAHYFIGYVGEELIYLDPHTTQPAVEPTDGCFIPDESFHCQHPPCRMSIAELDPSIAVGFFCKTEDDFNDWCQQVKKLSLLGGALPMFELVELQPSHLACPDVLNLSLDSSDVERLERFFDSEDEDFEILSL
MC4R antag cAMP: MC4R antagonists of cAMP signaling, primary screen, cell-based, TR-FRET, antagonist arm of biased-ligand search; Melanocortin receptor 4 (Homo sapiens), P32245; MC4R-expressing cells, MTII-stimulated cAMP, LANCE TR-FRET; inhibition, % at 6.5 µM; actives 0.48% (n = 360,000); AID 540295, 2011;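 active means inhibition above its plate's cutoff, the mean of tested wells on that plate plus 3 SD, cut at about 29% in these data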;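 further: 0% = Melanotan II alone and 100% = Melanotan II plus saturating MCL0020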
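Test system: U2OS cells stably expressing human melanocortin 4 receptor (MC4R); also added: Melanotan II challenge; compound: 6.5 µM single dose; timing: 30-min compound preincubation, 1-h Melanotan II challenge, 1-h detection, room temperature; signal: Eu-cAMP/anti-cAMP TR-FRET, emission 671 nm; repeats: one well per compound, no replicates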
SMARCA2 activ: SMARCA2 (BRM) function activators, primary screen, cell-based, luminescence, high throughput. MG213 cells, MMTV-luciferase reporter, dexamethasone, overnight. activation, % at 9.1 µM. actives 1% (n = 370,000); in the data active means activation above about 7.8%;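 further: 0% = vehicle wells and 100% = reference activator wells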
MPTP block: mitochondrial permeability transition pore inhibitors, primary screen, biochemical, isolated mouse mitochondria, absorbance. actives 1.4% (n = 360,000). Ca2+ swelling absorbance, 30 min. inhibition, % at 10 µM;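 active means inhibition of 50% or more, scaled per plate between neutral and stimulator controls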;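 further: 0% = DMSO wells given calcium and 100% = 1 mM EGTA wells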
SMARCA2 act conf: SMARCA2 (BRM) function activators, confirmation, cell-based, luminescence, triplicate; shares compounds with SMARCA2 activ; MG213 cells, MMTV-luciferase with dexamethasone, overnight; MG213 cells expressing E1A, Rb sequestered; DMSO wells 0%, reference activator 100%; activation, % at 9.1 µM; actives 30% (n = 3,500); AID 652260, 2013;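 active means activation above its plate's cutoff, the mean activation of tested wells plus 3 SD, cut at about 7.9% in these data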
VP16 Luc act: GAL4-VP16 luciferase reporter activation, counter-screen for SMARCA2 (BRM) activator project, cell-based, pG5luc, luminescence, high throughput; shares compounds with SMARCA2 activ; HEK293 GAL4-VP16 pG5luc reporter; scaled: DMSO wells 0%, SAHA wells 100%; activation, % at 9.1 µM; actives 41% (n = 3,500);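 active means activation above the solvent-only control well mean plus 3 SD, averaged across control plates, cut at about 5.2% in these data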
Active calls of the source: *; x = no result shown. Only some compounds are listed: those with a hit (about 4.1% of all), similar ones and a draw of the others.

SMILES	MC4R barr agon	ATG4B inh	MC4R antag cAMP	SMARCA2 activ	MPTP block	SMARCA2 act conf	VP16 Luc act
O=C1c2cccc3cc([N+](=O)[O-])cc(c23)C(=O)N1CCN1CCCC1	-0.5	-3.2	-8.9	64.2*	-0.3	-1.7	6.5*
Cc1ccsc1/C=C/c1ccc2ccccc2n1	-1.3	9.6	1.6	4.1	-1.8	x	x
CCCC(=O)Nc1nnc(-c2ccc3c(c2)OCCO3)o1	-1.9	0.3	-6.0	10.3*	0.5	6.1	4.2
CC(C)C[C@H]1COc2cc(N3CCSCC3)ccc2S(=O)(=O)N1C	x	x	x	-1.8	x	x	x
Cc1ccc(O)c(NC(=O)c2ccco2)c1	-2.3	-9.2	8.3	3.4	-1.7	x	x
CN(C)C(CNc1ccc(S(C)(=O)=O)cc1[N+](=O)[O-])c1ccccc1 (stereo unspecified)	1.0	-5.1	6.2	-3.0	-0.2	x	x
Cn1c(-c2ccccc2)c(/C=N/NC(=O)c2cccnc2)c2ccccc21	-1.4	-17.3	-4.9	12.4*	-0.4	5.8	2.3
COc1ccc2nc(N3C(=O)CNC3=S)sc2c1	-4.0	-2.5	3.0	8.6*	0.6	13.8*	10.4*
O=C(CCc1ccccc1)N[C@H]1[C@@H](OC(=O)c2cnccn2)CCC[C@]12C(=O)N(Cc1ccccc1)c1ccccc12	x	x	x	-4.4	x	x	x
C=CS(=O)(=O)c1c2cc(OC)ccc2nc2ccc(OC)cc12	0.1	-4.3	-18.6	14.9*	-0.6	-8.7	13.3*
COc1ccc2c(COC(=O)c3n[nH]c4ccccc34)cc(=O)oc2c1	7.4	25.8	0.9	9.5*	2.9	5.6	11.0*
O=c1c2c(nc3cc(-c4ccc(Cl)cc4)[nH]n13)CCS2	-0.7	-3.5	1.8	12.6*	34.9	8.6*	7.6*
CCN(CC)CCN1C(=O)c2cccc3cc(N)cc(c23)C1=O	0.1	-5.6	-34.5	11.5*	-0.3	26.1*	2.0
COc1ccccc1-c1csc(C(NC(C)=O)c2cccc(F)c2)n1 (stereo unspecified)	1.4	x	14.1	8.4*	1.1	2.6	0.7
CCN(CC)c1ccc(NC(=O)c2cccnc2)c(C)c1	0.5	-0.5	4.5	2.0	0.6	x	x
NNC(=O)c1cc2nc(-c3cccs3)cc(C(F)(F)F)n2n1	-0.2	-8.0	13.6	5.7	-0.6	x	x
CC(C)c1ccc(/C=N/NC(=O)CC(=O)NC2CCCCC2)cc1	2.6	-6.9	14.7	8.4*	0.4	-0.3	0.5
O=C(Cn1cnc2ccccc2c1=O)Nc1ccc2c(c1)OCCO2	-2.5	-0.2	-1.1	8.0*	3.0	6.2	11.8*
Cc1cc(C)nc(SCc2nnc(SCC(=O)Nc3nc(-c4ccccc4)cs3)n2-c2ccccc2)n1	-0.9	-12.1	-2.3	-6.6	-2.4	x	x
Clc1ccccc1-c1nc(-c2ccccc2)n[nH]1	-3.3	-1.8	-6.6	5.8	2.6	x	x
O=c1[nH]c2ccc(S(=O)(=O)Nc3ccc(-c4nnc5n4CCCCC5)cc3)cc2o1	0.3	-1.1	10.0	12.1*	-0.4	-1.6	0.7
C=CC[C@@]1(c2ccc(Br)cc2OC)Oc2ccccc2-c2nccnc21	x	x	x	-4.0	x	x	x
C#CCN1CC(N(C)CCOC(=O)CC2C=CCC2)CS1(=O)=O (stereo unspecified)	x	x	x	-0.4	x	x	x
Cc1cccn2c(=O)c3cc(C(=O)NCCN4CCOCC4)c(=N)n(CCc4ccccc4)c3nc12	0.2	-10.3	4.4	10.7*	12.7	2.2	1.0
Nc1cccc(O)c1	0.0	-4.1	4.4	9.7*	-0.2	4.7	0.7
SMILES	MC4R barr agon	ATG4B inh	MC4R antag cAMP	SMARCA2 activ	MPTP block	SMARCA2 act conf	VP16 Luc act
CC(C)NC(=O)c1ccc2c(=O)n(C3CCCC3)c(=S)[nH]c2c1	-3.4	-11.1	5.3	-1.7	3.3	x	x
CC1=CC(=O)C(Sc2ccc(C)cc2)=CC1=O	-3.3	x	18.3	8.1*	22.8	-3.8	6.2*
COc1ccc(S(=O)(=O)N2CCOCC2)cc1NC(=O)CCNC(=O)c1ccc(Cl)cc1	-1.6	-3.2	13.3	8.1*	-2.0	-1.9	-0.8
COc1ccccc1N1CCN(C(=O)C2CCN(C(=O)c3ccccc3Cl)CC2)CC1	-1.8	-6.3	4.9	8.2*	-2.2	-2.4	0.3
O=C(C1CCN(c2ncnc3c2sc2cccc(F)c23)CC1)N1CCN(Cc2ccccc2)CC1	x	x	x	-1.6	x	x	x
COc1ccccc1CNC(=O)Cc1ccccc1	-1.3	-3.3	3.5	9.5*	-0.1	2.5	4.8
N=C1C(c2nc3ccccc3[nH]2)=C(O)CN1c1ccccc1	-1.7	9.7	6.8	8.2*	0.4	9.0*	7.4*
O=C(/C=C/c1ccc(Cl)cc1)Nc1cc(S(=O)(=O)N2CCOCC2)ccc1N1CCOCC1	-1.2	-3.2	2.3	8.2*	-0.4	2.0	-0.1
Cc1ccc(N/C(N)=N/c2nc(CSc3nnc(N)s3)cc(=O)[nH]2)cc1	-0.6	-7.4	-7.1	1.5	0.6	x	x
O=C(NNC(=O)c1ccccc1Cl)c1ccncc1	0.5	6.3	3.6	8.7*	-0.8	-3.6	0.2
CCOC(=O)c1cnc2c(N=Nc3ccccc3)c(N)nn2c1N	2.1	-7.1	-8.2	8.3*	2.3	10.8*	12.5*
O=[N+]([O-])c1cc([N+](=O)[O-])c2n[nH]c(-c3ccccc3)c2c1	-1.6	10.8	-1.0	-2.4	1.3	x	x
Cn1cccc1/C=N/NC(=O)c1cccnc1	-2.3	-1.6	7.1	8.3*	0.0	1.0	1.2
CCN(CC)CCN(C(=O)CCS(=O)(=O)c1ccccc1)c1nc2cc(OC)c(OC)cc2s1	-2.4	0.5	10.7	8.7*	-0.7	-3.8	0.8
CCOc1ccc(S(=O)(=O)N2CCC(C(=O)N3CCN(c4ccccc4)CC3)CC2)cc1	3.5	6.8	-4.0	-3.5	-0.4	x	x
COc1ccc(-c2cnc3c(NC=O)cc(-c4ccc(F)cc4)cn23)cc1OC	7.7	x	-25.2	15.0*	0.4	13.8*	6.3*
O=c1c(N=Nc2ccc(O)cc2)c(-c2ccccc2)[nH]n1-c1ccc([N+](=O)[O-])cc1	-2.3	1.5	8.0	-1.0	28.6	x	x
Nc1ccc(O)c2c(=O)cc(-c3ccccc3Cl)oc12	-1.8	12.5	3.6	8.1*	1.3	6.9	11.4*
NC(=O)CN1CCN(CCN2C(=O)c3cccc4cccc(c34)C2=O)CC1	-2.1	-4.4	6.1	1.1	-1.8	x	x

Bioassay records from PubChem.
